The species entered for assay [1] is Rattus norvegicus. The assay can be described thus: Compound was evaluated for its ability to inhibit the uptake of dopamine(DA) into nerve ending using [3H]DA on synaptosomes obtained from dissected rat striata. Type of assay: functional. The note with it: Brain.
The target of assay [2] is Norepinephrine transporter (Rattus norvegicus, UniProt Q9WTR4). Put plainly: Inhibition of [3H]NE uptake by Norepinephrine transporter of rat occipital cortex synaptosomes. The class given is subcellular, Brain. The procedure, abridged: (§1)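 Rat parietal and occipital cortex P2 synaptosomes in ice-cold modified KRH buffer; preincubated with drug 30 min at 37 °C, then [3H]NE 8-10 nM added for 5 min. Stopped with cold Na-free glucosamine buffer, then filtered; scintillation counting. Specific uptake defined with 3 µM desipramine. Ki from IC50 using Km 54 nM. Six drug concentrations in triplicate, 2-5 experiments.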
Norepinephrine transporter, sequence (Q9WTR4 whole entry): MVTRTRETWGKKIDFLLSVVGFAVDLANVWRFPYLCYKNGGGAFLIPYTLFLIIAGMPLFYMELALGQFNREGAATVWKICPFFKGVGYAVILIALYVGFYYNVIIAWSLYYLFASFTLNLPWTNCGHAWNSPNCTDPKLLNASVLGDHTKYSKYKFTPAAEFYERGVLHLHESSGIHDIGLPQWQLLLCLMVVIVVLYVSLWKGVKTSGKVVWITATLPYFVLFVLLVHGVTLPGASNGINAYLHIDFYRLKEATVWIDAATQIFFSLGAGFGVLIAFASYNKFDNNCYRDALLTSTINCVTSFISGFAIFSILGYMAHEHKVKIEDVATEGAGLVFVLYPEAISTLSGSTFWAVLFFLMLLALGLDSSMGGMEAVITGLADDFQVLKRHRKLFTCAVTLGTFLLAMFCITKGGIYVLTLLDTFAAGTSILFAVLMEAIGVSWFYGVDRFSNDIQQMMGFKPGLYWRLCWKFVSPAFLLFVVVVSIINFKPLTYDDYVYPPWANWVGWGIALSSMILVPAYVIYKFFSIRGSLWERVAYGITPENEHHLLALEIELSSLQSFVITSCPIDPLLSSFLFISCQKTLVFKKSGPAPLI

Assay [3] is filed under the species Rattus norvegicus. Put plainly: Compound was evaluated for its ability to antagonizing serotonin high affinity uptake was determined using [3H]5-HT on synaptosomes prepared from rat midbrain or parietal cortices. The note with it: Brain. Type of assay: functional.
Assay [4] addresses Sodium-dependent dopamine transporter (Rattus norvegicus, UniProt P23977). Put plainly: Inhibition of [3H]DA uptake by dopamine transporter of rat striata synaptosomes. Type of assay: subcellular, Brain. The procedure, abridged:
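Rat striatum homogenised in 0.32 M sucrose, P2 synaptosomes resuspended in KRH buffer; preincubated with drug 30 min at 37 °C, then [3H]DA 3-5 nM final for 5 min. Stopped with cold Na-free glucosamine buffer, then filtered; scintillation counting. Six concentrations in triplicate, 2-5 experiments.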

Assay [5] deals with Monoamine transporters; serotonin & dopamine (Rattus norvegicus) (UniProt P31652+P23977). The assay can be described thus: Relative affinity for dopamine over 5-HT transporters. Type of assay: protein assay. The procedure, abridged: (§2)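 Selectivity ratios calculated from Ki values of the rat synaptosomal [3H]DA, [3H]NE and [3H]5-HT uptake inhibition assays.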
Monoamine transporters; serotonin & dopamine (Rattus norvegicus), sequence (P23977 whole entry, looked up): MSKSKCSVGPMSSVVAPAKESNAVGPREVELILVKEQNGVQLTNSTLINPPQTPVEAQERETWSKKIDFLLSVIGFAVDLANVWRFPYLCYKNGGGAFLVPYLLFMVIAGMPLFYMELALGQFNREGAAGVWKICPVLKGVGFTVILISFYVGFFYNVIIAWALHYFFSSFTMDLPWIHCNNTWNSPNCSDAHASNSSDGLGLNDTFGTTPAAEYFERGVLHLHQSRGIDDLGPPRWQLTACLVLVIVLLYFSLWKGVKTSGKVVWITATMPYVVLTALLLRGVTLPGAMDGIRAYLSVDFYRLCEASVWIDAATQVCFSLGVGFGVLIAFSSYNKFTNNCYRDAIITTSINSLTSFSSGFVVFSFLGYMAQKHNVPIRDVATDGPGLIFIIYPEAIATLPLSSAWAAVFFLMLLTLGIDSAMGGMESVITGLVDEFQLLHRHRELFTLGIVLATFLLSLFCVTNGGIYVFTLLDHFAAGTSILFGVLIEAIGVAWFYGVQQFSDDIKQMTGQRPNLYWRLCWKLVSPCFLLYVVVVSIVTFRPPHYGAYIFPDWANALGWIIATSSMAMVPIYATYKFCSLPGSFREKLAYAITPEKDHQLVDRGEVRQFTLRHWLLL
Monoamine transporters; serotonin & dopamine (Rattus norvegicus), sequence (P31652 whole entry, looked up): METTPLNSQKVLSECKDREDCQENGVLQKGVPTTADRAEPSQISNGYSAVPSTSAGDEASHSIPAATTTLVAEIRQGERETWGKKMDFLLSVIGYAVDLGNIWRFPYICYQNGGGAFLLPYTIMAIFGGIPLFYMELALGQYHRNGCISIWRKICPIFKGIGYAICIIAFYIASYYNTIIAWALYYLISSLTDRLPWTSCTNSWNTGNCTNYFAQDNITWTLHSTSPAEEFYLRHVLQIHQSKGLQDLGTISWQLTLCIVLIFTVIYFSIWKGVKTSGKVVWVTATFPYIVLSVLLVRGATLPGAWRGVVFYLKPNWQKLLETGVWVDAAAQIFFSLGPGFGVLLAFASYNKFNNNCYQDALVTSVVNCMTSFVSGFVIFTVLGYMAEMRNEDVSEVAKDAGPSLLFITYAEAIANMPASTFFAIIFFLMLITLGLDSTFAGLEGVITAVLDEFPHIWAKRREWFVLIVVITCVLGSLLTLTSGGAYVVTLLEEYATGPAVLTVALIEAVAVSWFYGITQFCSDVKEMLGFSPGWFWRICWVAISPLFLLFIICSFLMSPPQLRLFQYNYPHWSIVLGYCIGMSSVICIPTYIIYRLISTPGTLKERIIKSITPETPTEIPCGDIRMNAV
Assay [6] has as its target Sodium-dependent serotonin transporter (Rattus norvegicus, UniProt P31652). Put plainly: Inhibition of [3H]5-HT uptake by Serotonin transporter of rat midbrain or parietal synaptosomes. The class given is subcellular, Brain. The procedure, abridged:
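Rat midbrain P2 synaptosomes in modified KRH buffer; preincubated with drug 30 min at 37 °C, then [3H]5-HT 4-5 nM for 5 min. Stopped with cold Na-free glucosamine buffer, then filtered; scintillation counting. […] Ki from IC50 using Km 53 nM. Six drug concentrations in triplicate, 2-5 experiments.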

For assay [7], the target named is Monoamine transporters; Norepinephrine & serotonin (Rattus norvegicus) (UniProt P31652+Q9WTR4). Put plainly: Relative affinity for norepinephrine over 5-HT transporters. Type of assay: protein assay. The procedure, abridged: as §2
Assay [8] is filed under the species Rattus norvegicus. The assay can be described thus: Compound was evaluated for its ability to antagonizing norepinephrine (NE) high affinity uptake was determined using [3H]NE on synaptosomes prepared from rat occipital cortices. The class given is functional. The note with it: Brain. The method, boiled down: as §1
The species named for assay [9] is Rattus norvegicus. The assay can be described thus: Compound was evaluated for its ability to antagonizing norepinephrine (NE), high affinity uptake was determined using [3H]NE on synaptosomes prepared from rat occipital cortices. The note with it: Brain.

14 compounds from ChEMBL document CHEMBL1133161 (J Med Chem, 2000) can be followed below.

Molecules are shown by their SMILES. “And” between values parts separate entries of the source, which are not always exact repeats. Equal entries are not always repeated.

Sodium-dependent serotonin transporter, sequence (P31652 whole entry): as the sequence (P31652 whole entry, looked up) above
Sodium-dependent dopamine transporter, sequence (P23977 whole entry): as the sequence (P23977 whole entry, looked up) above

For the compound `COC(=O)[C@@H]1CN(C)CC[C@@H]1c1ccc2ccccc2c1`, the figures for the IC50 in assay [1] and in [3] were 23 nM and 8.2 nM, respectively. The Ki in assay [2] stood at 34 nM; in assay [4], 21 nM; in [6], 7.6 nM. Also, the Ratio in assay [5] is 2.8 and 4.5.

For `COC(=O)[C@H]1CN(C)CC[C@H]1c1ccc2ccccc2c1`, the IC50 was 293 nM in [1] and 13 nM in assay [3]. In addition, the Ki in assay [2] was determined as 38 nM; in assay [4], 271 nM; in [6] it was 12 nM. The Ratio worked out at 3.2 in assay [7] and 23 in assay [5].

With `C#Cc1ccc([C@H]2CCN(C)C[C@H]2C(=O)OC)cc1`, the IC50 is 213 nM in assay [1], 189 nM in assay [3] and 399 nM in [8]. Also, the figures for the Ki in [2], in assay [4] and in [6] were 364 nM, 187 nM and 175 nM, respectively. For the same compound, the Ratio in assay [7] came to 2.1; in assay [5], 1.1.

Consider `COC(=O)[C@@H]1CN(C)CC[C@@H]1c1ccc(Cl)cc1`, for which the results for the 50% inhibitory concentration (IC50) in assay [1], in [3] and in assay [8] were 75 nM, 440 nM and 101 nM, respectively. Further, the values for the Ki in assay [2], in [4] and in [6] were 88 nM, 69 nM and 391 nM, respectively. Besides, the figures for the Ratio in assay [7] and in assay [5] were 0.23 and 0.18, respectively.

With `CNCCC(Oc1ccc(C(F)(F)F)cc1)c1ccccc1` (stereo unspecified) [FLUOXETINE], the IC50 is > 4500 nM in [1], 8.1 nM in [3] and 193 nM in assay [8].

On to `COC(=O)[C@@H]1CN(C)CC[C@@H]1c1cccc2ccccc12`, for which the IC50 in [1] was 326 nM; in assay [3], 113 nM; in assay [8], 337 nM. In addition, the results for the Ki in [2], in [4] and in assay [6] were 281 nM, 304 nM and 101 nM, respectively. In addition, the values for the Ratio in assay [7] and in assay [5] were 2.8 and 3, respectively.

For `COC(=O)[C@@H]1CN(C)CC[C@@H]1c1ccc(-c2ccccc2)cc1`, the IC50 in [1] worked out at 184 nM; in [3], 67 nM; in [8] it was 239 nM. Besides, the Ki in [2] came out at 203 nM; in assay [4], 173 nM; in [6], 62 nM. In addition, the Ratio in [7] worked out at 3.3; in assay [5], 2.8.

As for `COC(=O)[C@H]1[C@@H](OC(=O)c2ccccc2)C[C@@H]2CC[C@H]1N2C` [COCAINE], the IC50 in assay [9] came to 127 nM.

As to `CCc1ccc([C@H]2CCN(C)CC2C(=O)OC)cc1` (stereo partly specified), the IC50 is > 1800 nM in assay [1], 275 nM in assay [3] and > 1300 nM in assay [8]. In addition, the Ki in assay [2] was > 1100 nM; in [4], > 1700 nM; in assay [6] it was 255 nM. Moreover, the Ratio in assay [7] is > 4; in assay [5], > 6.

As to `C=CCc1ccc([C@H]2CCN(C)C[C@H]2C(=O)OC)cc1`, the figures for the IC50 in assay [1], in assay [3] and in assay [8] were > 1000 nM, 334 nM and > 1200 nM, respectively. Moreover, the results for the Ki in assay [2], in assay [4] and in assay [6] were > 1000 nM, 964 nM and 309 nM, respectively. In addition, the Ratio is > 3.5 in assay [7] and 3.1 in [5].

For `COC(=O)[C@H]1CN(C)CC[C@@H]1c1ccc2ccccc2c1`, the values for the IC50 in assay [1] and in assay [3] were > 1000 nM and 46 nM, respectively. Besides, the Ki in [2] is 241 nM; in assay [4], 947 nM; in assay [6] it was 42 nM. In addition, the Ratio in [7] came out at 5.7; in assay [5], 22.6.

With `C=Cc1ccc([C@H]2CCN(C)C[C@H]2C(=O)OC)cc1`, the Ki was 175 nM in [2] and 138 nM in [6]. Also, the half-inhibitory concentration (IC50) came to 155 nM in assay [3] and 204 nM in assay [8].

On to `COC(=O)[C@@H]1CN(C)CC[C@H]1c1ccc2ccccc2c1`, for which the IC50 in assay [1] turned out to be 94 nM; in assay [3], 209 nM. For the same compound, the figures for the Ki in [2], in assay [4] and in assay [6] were 27 nM, 87 nM and 192 nM, respectively. Moreover, the results for the Ratio in assay [7] and in assay [5] were 0.14 and 0.45, respectively.

Regarding `COC(=O)[C@@H]1CNCC[C@H]1c1ccc2ccccc2c1`, the IC50 in assay [1] was 97 nM; in assay [3], 3.9 nM; in [8], 34 nM. Besides, the Ki in assay [2] was found to be 30 nM; in [4] it was 90 nM; in assay [6], 3.5 nM. Also, the Ratio in assay [7] was found to be 8.6; in assay [5], 26.
